Test results taken from ChEMBL document CHEMBL3616436, “Synthesis, cytotoxicity and antimicrobial activity of thiourea derivatives incorporating 3-(trifluoromethyl)phenyl moiety” (Eur J Med Chem, 2015).
In brackets after ≈: the same amount, converted by molar mass. Activity calls are given as the source filed them. The rule behind the calls is not given here.

How the values were obtained:
[1] = Cytotoxicity against BHK cells assessed as cell viability after 48 to 96 hrs by MTT assay; format: cell-based, Mesocricetus auratus; settings: hamster
Enterococcus faecalis = test: Antimicrobial activity against Enterococcus faecalis ATCC 29212 at 400 ug after 18 hrs by disc-diffusion method; format: functional; settings: ATCC 29212, 18 h, read-out: IZ
Outline: (§1)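 Disc diffusion on Mueller-Hinton II agar per CLSI; 9 mm paper discs loaded with 400 µg compound from DMSO solution, dried, placed on agar; growth inhibition zone diameter read after 18 h at 35°C.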

[2] = test system: Mycobacterium tuberculosis; test: Antimycobacterial activity against drug-sensitive Mycobacterium tuberculosis Spec. 192; format: functional
Outline: (§2)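 Classical test-tube successive-dilution method in Youmans' modification of Proskauer and Beck liquid medium with 10% bovine serum. Inoculum came from 14-day cultures. DMSO stock was 10 mg/mL, diluted geometrically in medium. Tubes were incubated at 37 °C. Concentrations tested were 3.1, 6.2, 12.5, 25, 50 and 100 µg/ml. MIC is the minimum concentration inhibiting growth relative to compound-free tubes.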

Human alphaherpesvirus 1 = test: Antiviral activity against Human herpesvirus 1 KOS ATCC VR-1493 infected in African green monkey Vero 76 cells assessed as reduction of virus-plaque formation after 3 days by crystal violet staining; format: functional, organism-based; settings: Human alphaherpesvirus 1, KOS ATCC VR1493, Vero, 72 h
Outline: (§3)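 Plaque reduction: Vero-76 at 2x10^5 cells/well grown to confluent monolayers, infected 2 h at 50–100 PFU/well; after removing unadsorbed virus, overlay of D-MEM, 1% inactivated FBS, 0.75% methylcellulose with or without serial compound dilutions; 3 days at 37°C, fixed and stained with crystal violet in 50% ethanol, plaques counted; EC50 by linear regression.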

[3] = test system: Vesicular stomatitis virus; test: Antiviral activity against Vesicular stomatitis virus ATCC VR 1540 infected in African green monkey Vero 76 cells assessed as reduction of virus-plaque formation after 2 days by crystal violet staining; format: functional, organism-based; settings: ATCC VR 1540, Vero, 48 h
[4] = Cytotoxicity against human MT4 cells; format: cell-based
Staphylococcus aureus [5] = test: Antimicrobial activity against Staphylococcus aureus ATCC 29213 at 400 ug after 18 hrs by disc-diffusion method; format: functional; settings: ATCC 29213, 18 h, read-out: IZ; outline: as §1
Micrococcus luteus [6] = test: Antimicrobial activity against Micrococcus luteus ATCC 10240 at 400 ug after 18 hrs by disc-diffusion method; format: functional; settings: ATCC 10240, 18 h, read-out: IZ; outline: as §1
[7] = test system: Staphylococcus epidermidis; test: Antimicrobial activity against Staphylococcus epidermidis ATCC 12228 at 400 ug after 18 hrs by disc-diffusion method; format: functional; settings: ATCC 12228, 18 h, read-out: IZ; outline: as §1
Staphylococcus aureus [8] = test: Antimicrobial activity against Staphylococcus aureus ATCC 25923 after 18 hrs by twofold serial microdilution method; format: functional; settings: ATCC 25923, 18 h
Staphylococcus aureus [9] = test: Antimicrobial activity against Staphylococcus aureus NCTC 4163 at 400 ug after 18 hrs by disc-diffusion method; format: functional; settings: NCTC 4163, 18 h, read-out: IZ; outline: as §1
Yellow fever virus = test: Antiviral activity against Yellow fever virus 17D infected in BHK cells assessed as protection against virus-induced cytopathogenicity after 3 to 4 days by MTT assay; format: functional, cell-based
Bacillus cereus = test: Antimicrobial activity against Bacillus cereus ATCC 11778 at 400 ug after 18 hrs by disc-diffusion method; format: functional; settings: ATCC 11778, 18 h, read-out: IZ; outline: as §1
Staphylococcus aureus [10] = test: Antimicrobial activity against Staphylococcus aureus ATCC 6538 at 400 ug after 18 hrs by disc-diffusion method; format: functional; settings: ATCC 6538, 18 h, read-out: IZ; outline: as §1
Staphylococcus aureus [11] = test: Antimicrobial activity against Staphylococcus aureus ATCC 25923 at 400 ug after 18 hrs by disc-diffusion method; format: functional; settings: ATCC 25923, 18 h, read-out: IZ; outline: as §1
Poliovirus 1 = test: Antiviral activity against Poliovirus type 1 ATCC VR-1562 infected in African green monkey Vero 76 cells assessed as reduction of virus-plaque formation after 2 days by crystal violet staining; format: functional, organism-based; settings: Enterovirus C, ATCC VR-1562, Vero, 48 h
[12] = Cytotoxicity against bovine MDBK cells assessed as cell viability after 48 to 96 hrs by MTT assay; format: cell-based, Bos taurus; settings: cattle
Coxsackievirus B5 = test: Antiviral activity against Human coxsackievirus B5 ATCC VR-29 infected in African green monkey Vero 76 cells assessed as reduction of virus-plaque formation after 3 days by crystal violet staining; format: functional, organism-based; settings: Enterovirus B, ATCC VR-29, Vero, 72 h; outline: as §3
Proteus vulgaris = test: Antimicrobial activity against Proteus vulgaris NCTC 4635 at 400 ug after 18 hrs by disc-diffusion method; format: functional; outline: as §1
Staphylococcus aureus [13] = test: Antimicrobial activity against Staphylococcus aureus ATCC 6538 after 18 hrs by twofold serial microdilution method; format: functional; settings: ATCC 6538, 18 h
[14] = test system: Staphylococcus epidermidis; test: Antimicrobial activity against Staphylococcus epidermidis ATCC 35984 after 18 hrs by twofold serial microdilution method; format: functional; settings: ATCC 35984, 18 h
Bacillus subtilis = test: Antimicrobial activity against Bacillus subtilis ATCC 6633 at 400 ug after 18 hrs by disc-diffusion method; format: functional; settings: ATCC 6633, 18 h, read-out: IZ; outline: as §1
[15] = test system: Mammalian orthoreovirus 1; test: Antiviral activity against Reovirus type-1 ATCC VR-214 infected in BHK cells assessed as protection against virus-induced cytopathogenicity after 3 to 4 days by MTT assay; format: functional, cell-based; settings: Mammalian orthoreovirus 1, ATCC VR-214, BHK
Outline: (§4)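 Cells seeded in 96-well plates (BHK 5x10^4, MDBK 3x10^4 cells/well), grown overnight to confluence, infected at m.o.i. 0.01 (BHK for Reo-1, MDBK for BVDV); serial compound dilutions in maintenance medium with 0.5% inactivated FBS added after 1 h; viability by MTT after 3–4 days at 37°C; EC50 for 50% protection by linear regression.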

Vaccinia virus = test: Antiviral activity against Human Vaccinia virus ATCC VR-1549 infected in African green monkey Vero 76 cells assessed as reduction of virus-plaque formation after 3 days by crystal violet staining; format: functional, organism-based; settings: Orthopoxvirus vaccinia, ATCC VR-1549, Vero, 72 h
Staphylococcus aureus [16] = test: Antimicrobial activity against Staphylococcus aureus NCTC 4163 after 18 hrs by twofold serial microdilution method; format: functional; settings: NCTC 4163, 18 h
Enterococcus hirae = test: Antimicrobial activity against Enterococcus hirae ATCC 10541 at 400 ug after 18 hrs by disc-diffusion method; format: functional; settings: ATCC 10541, 18 h, read-out: IZ; outline: as §1
[17] = test system: Human immunodeficiency virus 1; test: Antiviral activity against HIV1 3B infected in human MT4 cells assessed as protection against virus-induced cytopathogenicity by MTT assay; format: functional, organism-based; settings: Human immunodeficiency virus 1, 3B
Staphylococcus aureus [18] = test: Antimicrobial activity against Staphylococcus aureus ATCC 29213 after 18 hrs by twofold serial microdilution method; format: functional; settings: ATCC 29213, 18 h
[19] = Cytotoxicity against African green monkey Vero 76 cells assessed as cell viability after 48 to 96 hrs by crystal violet staining; format: cell-based; settings: chlorocebus sabaeus
[20] = test system: Staphylococcus epidermidis; test: Antimicrobial activity against Staphylococcus epidermidis ATCC 12228 after 18 hrs by twofold serial microdilution method; format: functional; settings: ATCC 12228, 18 h
[21] = Antiviral activity against Bovine viral diarrhea virus 1-NADL ATCC VR-534 infected in MDBK cells assessed as protection against virus-induced cytopathogenicity after 3 to 4 days by MTT assay; format: functional, cell-based; settings: Bovine viral diarrhea virus isolates and strains, ATCC VR-534, MDBK; outline: as §4
Micrococcus luteus [22] = test: Antimicrobial activity against Micrococcus luteus ATCC 9341 at 400 ug after 18 hrs by disc-diffusion method; format: functional; settings: ATCC 9341, 18 h, read-out: IZ; outline: as §1
[23] = test system: Staphylococcus epidermidis; test: Antimicrobial activity against Staphylococcus epidermidis ATCC 35984 at 400 ug after 18 hrs by disc-diffusion method; format: functional; settings: ATCC 35984, 18 h, read-out: IZ; outline: as §1
[24] = test system: Mycobacterium tuberculosis; test: Antimycobacterial activity against Mycobacterium tuberculosis H37Rv ATCC 25618; format: functional; outline: as §2

COc1cccc(NC(=S)Nc2cccc(C(F)(F)F)c2)c1
CC50 [1]: 12 µM
zone of inhibition at 400 µg/disc (Enterococcus faecalis): 13 mm
MIC [2]: > 100 µg/mL
EC50 (Human alphaherpesvirus 1): > 20 µM
EC50 [3]: > 20 µM
CC50 [4]: 26 µM
zone of inhibition at 400 µg/disc (Staphylococcus aureus [5]): 22 mm
zone of inhibition at 400 µg/disc (Micrococcus luteus [6]): 19 mm
zone of inhibition at 400 µg/disc [7]: 22 mm
MIC (Staphylococcus aureus [8]): 32 µg/mL (≈ 98.1 µM)
zone of inhibition at 400 µg/disc (Staphylococcus aureus [9]): 20 mm
EC50 (Yellow fever virus): > 12 µM
zone of inhibition at 400 µg/disc (Bacillus cereus): 19 mm
zone of inhibition at 400 µg/disc (Staphylococcus aureus [10]): 23 mm
zone of inhibition at 400 µg/disc (Staphylococcus aureus [11]): 20 mm
EC50 (Poliovirus 1): > 20 µM
CC50 [12]: 52 µM
EC50 (Coxsackievirus B5): > 20 µM
inhibition zone (IZ) (Proteus vulgaris): inactive
MIC (Staphylococcus aureus [13]): 32 µg/mL (≈ 98.1 µM)
MIC [14]: 32 µg/mL (≈ 98.1 µM)
zone of inhibition at 400 µg/disc (Bacillus subtilis): 20 mm
EC50 [15]: > 12 µM
EC50 (Vaccinia virus): > 20 µM
MIC (Staphylococcus aureus [16]): 32 µg/mL (≈ 98.1 µM)
zone of inhibition at 400 µg/disc (Enterococcus hirae): 12 mm
EC50 [17]: > 26 µM
MIC (Staphylococcus aureus [18]): 32 µg/mL (≈ 98.1 µM)
CC50 [19]: 20 µM
MIC [20]: 32 µg/mL (≈ 98.1 µM)
EC50 [21]: > 52 µM
zone of inhibition at 400 µg/disc (Micrococcus luteus [22]): 24 mm
zone of inhibition at 400 µg/disc [23]: 21 mm
MIC [24]: > 100 µg/mL

FC(F)(F)c1cccc(NC(=S)Nc2ccccc2)c1
CC50 [1]: 41 µM
zone of inhibition at 400 µg/disc (Enterococcus faecalis): 15 mm
MIC [2]: 50 µg/mL (≈ 169 µM)
EC50 (Human alphaherpesvirus 1): > 39 µM
EC50 [3]: > 39 µM
CC50 [4]: 39 µM
zone of inhibition at 400 µg/disc (Staphylococcus aureus [5]): 23 mm
zone of inhibition at 400 µg/disc (Micrococcus luteus [6]): 22 mm
zone of inhibition at 400 µg/disc [7]: 23 mm
MIC (Staphylococcus aureus [8]): 16 µg/mL (≈ 54 µM)
zone of inhibition at 400 µg/disc (Staphylococcus aureus [9]): 24 mm
EC50 (Yellow fever virus): > 41 µM
zone of inhibition at 400 µg/disc (Bacillus cereus): 22 mm
zone of inhibition at 400 µg/disc (Staphylococcus aureus [10]): 21 mm
zone of inhibition at 400 µg/disc (Staphylococcus aureus [11]): 23 mm
EC50 (Poliovirus 1): > 39 µM
CC50 [12]: 49 µM
EC50 (Coxsackievirus B5): > 39 µM
zone of inhibition at 400 µg/disc (Proteus vulgaris; NCTC 4635, 18 h, read-out: IZ): 11 mm
MIC (Staphylococcus aureus [13]): 16 µg/mL (≈ 54 µM)
MIC [14]: 16 µg/mL (≈ 54 µM)
zone of inhibition at 400 µg/disc (Bacillus subtilis): 21 mm
EC50 [15]: > 41 µM
EC50 (Vaccinia virus): > 39 µM
MIC (Staphylococcus aureus [16]): 16 µg/mL (≈ 54 µM)
zone of inhibition at 400 µg/disc (Enterococcus hirae): 25 mm
EC50 [17]: > 39 µM
MIC (Staphylococcus aureus [18]): 16 µg/mL (≈ 54 µM)
CC50 [19]: 39 µM
MIC [20]: 32 µg/mL (≈ 108 µM)
EC50 [21]: > 49 µM
zone of inhibition at 400 µg/disc (Micrococcus luteus [22]): 24 mm
zone of inhibition at 400 µg/disc [23]: 23 mm
MIC [24]: 50 µg/mL (≈ 169 µM)

FC(F)(F)c1cccc(NC(=S)Nc2ccc(Cl)c(Cl)c2)c1
CC50 [1]: 9.5 µM
CC50 [4]: 9 µM
CC50 [12]: 10 µM
CC50 [19]: 16 µM

O=c1cnn([C@@H]2O[C@H](CO)[C@@H](O)[C@H]2O)c(=O)[nH]1 [6-AZAURIDINE]
CC50 [19]: 12 µM

O=C1Nc2ccc(Cl)cc2[C@@](C#CC2CC2)(C(F)(F)F)O1 [EFAVIRENZ]
CC50 [4]: 40 µM

COc1c(C)c2c(c(O)c1C/C=C(\C)CCC(=O)O)C(=O)OC2 [MYCOPHENOLIC ACID]
CC50 [19]: > 100 µM

C[C@@]1(O)[C@H](O)[C@@H](CO)O[C@H]1n1cnc2c(=O)[nH]c(N)nc21 [2'-B-METHYL-GUANOSINE]
CC50 [1]: > 100 µM
EC50 (Yellow fever virus): 1.9 µM
CC50 [12]: > 10 µM
EC50 [21]: 1.1 µM

C[C@@]1(O)[C@H](O)[C@@H](CO)O[C@H]1n1ccc(N)nc1=O
CC50 [1]: > 10 µM
EC50 (Poliovirus 1): 7.3 µM
EC50 (Coxsackievirus B5): 18 µM
EC50 [15]: 16 µM
CC50 [19]: > 100 µM

Nc1nc2c(ncn2COCCO)c(=O)[nH]1 [ACYCLOVIR]
CC50 [19]: 13 µM

NNC(=O)c1ccncc1 [ISONIAZID]
MIC [2]: 12.5 µg/mL (≈ 91.1 µM)
MIC [24]: 6.25 µg/mL (≈ 45.6 µM)
